Reference: PubChem BioAssay
The source made the active and inactive calls.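 The calls were made as follows, unless noted: active = viability loss from added drug above about 55%, and viability with drug at most 40%, in both replicates (limit read from the data, passing the limit was not always enough); inconclusive = both conditions met in only one replicate; inactive = neither replicate meets both conditions.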

Columns and labels:
[1] = reducers of endogenous Her2 protein level, primary screen, SKBR3 breast tumor cells, AlphaScreen, ATP viability (AID 461;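 active = Her2 level under about 52% in both replicate screens, with viability over 70% of control, limit read from the data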;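 as to Her2 level: lower value means less Her2 protein in the cells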;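 as to viability: percent of carrier control wells set as 100% viability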); details: 18-24 h, measured here: SKBR3 viability, ATP luminescence, at 10 µM
[2] = molecular target: Receptor tyrosine-protein kinase erbB-2 (Homo sapiens) (UniProt P04626); assay: as above; details: 18-24 h, at 10 µM, stronger effect = lower value
[3] = SK-BR-3 cell growth inhibitors, pilot screen, 24 h, human (AID 572;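 active = viability at or below 10% of carrier control in both of two separate runs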;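 also: compound exposure lasted between 18 and 24 h rather than exactly 24 h; 100% = carrier-treated control wells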); details: SK-BR-3 viability, CellTiter-Glo luminescence, at 10 µM, stronger effect = lower value
[4] = HUVEC growth inhibition – cell-based, human, primary screen (AID 575;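 active = viability at or below 30% in both replicate assays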;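 also: 100% = median of untreated cell wells with 0.1% DMSO on each plate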); details: HUVEC proliferation, CellTiter-Glo luminescence, 72 h; at 10 µM; stronger effect = lower value
Procedure, shortened: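 Test system: primary human umbilical vein endothelial cells. Quantity: 1250 cells/well. Compound: single 10 µM dose, 0.1% DMSO, from 5x medium stock. Timing: 72 h treatment at 37 °C. Detection: ATP-based CellTiter-Glo luminescent read. Benchmarks: vehicle and MePR control wells. Format: 384-well plates coated with collagen.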

[5] = growth inhibitors of H69AR lung tumor, primary screen, human, duplicate replicates (AID 580;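 active = viability at or under a set limit in both replicates, limit being median viability minus 3 SD, cut at about 48% in these data, passing the limit was not always enough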;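 also: 100% = mean luminescence of untreated wells and 0% = no signal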); details: H69AR lung tumor cells viability, ATP luminescence, 72 h; at 10 µM; stronger effect = lower value
[6] = reversal of MRP1-mediated doxorubicin resistance, pilot screen, H69AR cells, doxorubicin co-treatment (AID 601); details: CellTiter-Glo, 72 h, at 10 µM; for differential viability (reversal): stronger effect = higher value
[7] = 384-well plate pilot, post-Golgi transport modulator project, inhibition of yeast transport mutant growth (AID 636; in the data active = inhibition above about 31%); details: absorbance 615 nm, about 18 h, stronger effect = higher value
[8] = growth suppression of yeast trafficking mutant, preliminary HTS, modulators of trafficking downstream of Golgi apparatus project, 1536-format plate, OD 615 nm (AID 637; in the data active = inhibition above about 30%); details: yeast transport mutant growth, absorbance 615 nm, 18 h; stronger effect = higher value
[9] = H69AR cells + 2 uM doxorubicin, measured here: viability with 2 uM doxorubicin, stronger effect = lower value
[10] = H69AR cells, compound alone cytotoxicity

Chain of Receptor tyrosine-protein kinase erbB-2 (Homo sapiens) (P04626 whole entry, looked up): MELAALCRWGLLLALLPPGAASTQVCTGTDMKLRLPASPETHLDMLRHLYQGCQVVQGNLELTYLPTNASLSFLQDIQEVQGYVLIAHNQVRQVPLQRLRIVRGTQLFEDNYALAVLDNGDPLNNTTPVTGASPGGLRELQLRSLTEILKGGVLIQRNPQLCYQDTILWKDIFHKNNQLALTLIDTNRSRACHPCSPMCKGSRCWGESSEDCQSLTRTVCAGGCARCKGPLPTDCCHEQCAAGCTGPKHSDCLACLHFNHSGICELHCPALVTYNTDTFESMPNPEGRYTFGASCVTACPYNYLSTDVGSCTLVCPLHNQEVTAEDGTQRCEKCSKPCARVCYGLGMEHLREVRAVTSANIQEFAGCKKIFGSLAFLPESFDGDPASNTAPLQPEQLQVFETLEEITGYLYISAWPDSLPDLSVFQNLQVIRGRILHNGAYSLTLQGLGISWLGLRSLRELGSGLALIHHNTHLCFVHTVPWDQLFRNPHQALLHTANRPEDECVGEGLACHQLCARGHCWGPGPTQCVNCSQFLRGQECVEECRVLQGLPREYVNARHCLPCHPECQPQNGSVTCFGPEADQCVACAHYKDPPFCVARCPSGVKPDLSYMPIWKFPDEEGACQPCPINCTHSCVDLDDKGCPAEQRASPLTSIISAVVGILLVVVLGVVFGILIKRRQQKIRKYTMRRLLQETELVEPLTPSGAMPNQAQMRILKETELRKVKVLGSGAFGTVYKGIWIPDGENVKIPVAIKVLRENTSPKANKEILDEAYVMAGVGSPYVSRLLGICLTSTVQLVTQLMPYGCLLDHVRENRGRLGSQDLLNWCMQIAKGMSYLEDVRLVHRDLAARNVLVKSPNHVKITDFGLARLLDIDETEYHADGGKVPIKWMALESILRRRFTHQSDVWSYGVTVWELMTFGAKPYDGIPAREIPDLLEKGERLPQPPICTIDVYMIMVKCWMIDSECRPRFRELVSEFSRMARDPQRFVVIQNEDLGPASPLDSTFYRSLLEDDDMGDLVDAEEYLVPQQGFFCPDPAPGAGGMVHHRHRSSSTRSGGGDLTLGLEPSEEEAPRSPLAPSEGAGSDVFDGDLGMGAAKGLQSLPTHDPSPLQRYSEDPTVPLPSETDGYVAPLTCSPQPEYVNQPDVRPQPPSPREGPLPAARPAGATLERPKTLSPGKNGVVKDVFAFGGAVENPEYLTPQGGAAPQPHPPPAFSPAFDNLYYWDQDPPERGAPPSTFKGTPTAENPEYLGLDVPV

Structure (SMILES) | viability [1] [%] | Her2 level [2] | viability [3] | viability [4] | viability [5] | differential viability (reversal) ([6]; H69AR cells + 2 uM doxorubicin) | viability [6, 9] [%] | viability [6, 10] [%] | inhibition [7] | inhibition [8]
CCOC(=O)CN1CC23C=CC(O2)C(C(=O)Nc2ccc(OC)cc2OC)C3C1=O (stereo not given) | 99 | 99% (inactive) | 99% (inactive) | 93.7% (inactive) | 98.9% (inactive) | 5.06% (inactive) | 93.9 | 98.9 | -0.77% (inactive) | 1.83% (inactive)
CCc1nn2c(N3CCOCC3)cc(C)nc2c1-c1ccc(F)cc1 | 92 | 84% (inactive) | 92% (inactive) | 86.2% (inactive) | 93.4% (inactive) | 31.5% (inactive) | 62 | 93.4 | -6.16% (inactive) | 1.75% (inactive)
CCN(CC)C(=O)CSc1nc2ccc(NC(=O)CSc3nccn3C)cc2s1 | 88.5 | 93.5% (inactive) | 88.5% (inactive) | 68.2% (inactive) | 91% (inactive) | 6.22% (inactive) | 84.8 | 91 | -4.47% (inactive) | -1.45% (inactive)
O=C(NC1CCS(=O)(=O)C1)N1CCCCC1 (stereo not given) | 102 | 79.5% (inactive) | 102% (inactive) | 103% (inactive) | 89.6% (inactive) | 1.27% (inactive) | 88.3 | 89.6 | -5.92% (inactive) | -2% (inactive)
Cc1c(C(=O)N2CCOCC2)oc2ccc(S(=O)(=O)N3CCCC3)cc12 | 95 | 109% (inactive) | 95% (inactive) | 94.3% (inactive) | 87.8% (inactive) | -6.14% (inactive) | 94 | 87.8 | -6.35% (inactive) | -4.59% (inactive)
COc1ccc(-c2nc(C#N)c(NCCCN(C)C)o2)cc1OC | 95 | 111% (inactive) | 95% (inactive) | 102% (inactive) | 96.2% (inactive) | 3.08% (inactive) | 93.1 | 96.2 | -0.26% (inactive) | -5% (inactive)
COc1cccc(-c2cc(C(=O)NCc3ccc(Cl)cc3)no2)c1 | 84 | 94% (inactive) | 84% (inactive) | 97% (inactive) | 89.3% (inactive) | 5.11% (inactive) | 84.2 | 89.3 | -6.62% (inactive) | 0.82% (inactive)
CC(C)=CC/C=C1\CCC(C(=O)O)C(C(=O)O)C1 (stereo not given) | 114 | 104% (inactive) | 114% (inactive) | 91.6% (inactive) | 104% (inactive) | 20.5% (inactive) | 83.2 | 104 | -6.13% (inactive) | -0.48% (inactive)
Cc1oc(-c2ccccc2Cl)nc1CSCC(=O)N1CCCC1 | 72 | 86.5% (inactive) | 72% (inactive) | 79.4% (inactive) | 99.5% (inactive) | 14.6% (inactive) | 85 | 99.5 | -0.93% (inactive) | 6.61% (inactive)
C=CCn1c(SCC(=O)NC2CCCCC2)nnc1-c1sc(N)nc1C | 99.5 | 102% (inactive) | 99.5% (inactive) | 110% (inactive) | 95.8% (inactive) | 0.86% (inactive) | 94.9 | 95.8 | -2.8% (inactive) | -1.45% (inactive)
COc1ccc(OC)c(S(=O)(=O)N2c3ccccc3CC2C)c1 (stereo not given) | 82.5 | 109% (inactive) | 82.5% (inactive) | 77.6% (inactive) | 89.4% (inactive) | -11.7% (inactive) | 101 | 89.4 | -4.86% (inactive) | -3.93% (inactive)
Cc1cccc(-n2nnc(C(=O)NCc3ccccc3)c2N)c1 | 110 | 84.5% (inactive) | 110% (inactive) | 102% (inactive) | 90.4% (inactive) | 3.36% (inactive) | 87 | 90.4 | 0.92% (inactive) | -3.45% (inactive)
CCSc1nnc(NC(=O)c2csc(C)c2)s1 | 95 | 83.5% (inactive) | 95% (inactive) | 81.2% (inactive) | 87.7% (inactive) | -7.62% (inactive) | 95.3 | 87.7 | -2.27% (inactive) | -5.41% (inactive)
CCCN(C(=O)CSc1nnc(-c2ccoc2C)n1N)C1CCS(=O)(=O)C1 (stereo not given) | 86.5 | 88.5% (inactive) | 86.5% (inactive) | 79.7% (inactive) | 94.8% (inactive) | 7.94% (inactive) | 86.9 | 94.8 | -2.6% (inactive) | 2.13% (inactive)
C=CCc1cc(OC)ccc1OCC(O)CN1CCN(c2ccc(OC)cc2)CC1 (stereo not given) | 82.5 | 78% (inactive) | 82.5% (inactive) | 89% (inactive) | 99.6% (inactive) | -4.29% (inactive) | 104 | 99.6 | 0.13% (inactive) | 8.57% (inactive)
CCOC(=O)Cn1c(S(=O)(=O)Cc2ccccc2)nc2ccccc21 | 86 | 89.5% (inactive) | 86% (inactive) | 103% (inactive) | 91.5% (inactive) | 4.28% (inactive) | 87.2 | 91.5 | -0.13% (inactive) | -3% (inactive)
O=S(NCc1ccco1)C12CC3CC(CC(C3)C1)C2 (stereo not given) | 104 | 116% (inactive) | 104% (inactive) | 93.5% (inactive) | 88% (inactive) | 3.96% (inactive) | 84 | 88 | -1.08% (inactive) | -5.4% (inactive)
N#CC(C(=O)c1ccco1)c1ccccn1 (stereo not given) | 106 | 81% (inactive) | 106% (inactive) | 98.1% (inactive) | 86.1% (inactive) | 4.21% (inactive) | 81.9 | 86.1 | -7.37% (inactive) | 0.67% (inactive)
COC(=O)c1ccccc1S(=O)(=O)N(CCCO)Cc1cc2c(C)ccc(C)c2[nH]c1=O | 84.5 | 106% (inactive) | 84.5% (inactive) | 75.3% (inactive) | 79.3% (inactive) | -2.33% (inactive) | 81.6 | 79.3 | -4.73% (inactive) | -5.25% (inactive)
Cc1noc(C)c1CSc1nnc2n(-c3ccccc3)c(=O)c3ccccc3n12 | 72.5 | 75.5% (inactive) | 72.5% (inactive) | 105% (inactive) | 81.7% (inactive) | -18.9% (inactive) | 101 | 81.7 | 2.31% (inactive) | -5.83% (inactive)
O=C(Nc1ccc(Br)cc1F)c1sccc1-n1cccc1 | 87.5 | 72.5% (inactive) | 87.5% (inactive) | 93.5% (inactive) | 83.1% (inactive) | 1.42% (inactive) | 81.7 | 83.1 | -5.66% (inactive) | -8.67% (inactive)
Nc1ncnc2nc(SCCN3CCCCC3)[nH]c12 | 119 | 88% (inactive) | 119% (inactive) | 102% (inactive) | 100% (inactive) | 3.13% (inactive) | 97.3 | 100 | 3.29% (inactive) | -5.32% (inactive)
Cc1cc(C)nc(N2CCC(C(=O)NCc3cccc(C(F)(F)F)c3)CC2)n1 | 104 | 100% (inactive) | 104% (inactive) | 76.6% (inactive) | 91.1% (inactive) | 4.94% (inactive) | 86.2 | 91.1 | -6.08% (inactive) | -2.33% (inactive)
Cc1cccc(Nc2nc3c(c(=O)n(C)c(=O)n3C)n2Cc2ccccc2)c1 | 122 | 87% (inactive) | 122% (inactive) | 93.2% (inactive) | 96.6% (inactive) | -0.855% (inactive) | 97.5 | 96.6 | -4.32% (inactive) | 2.86% (inactive)
COc1ccccc1OCc1ccc(C(=O)NC(C)(C)C)o1 | 83 | 102% (inactive) | 83% (inactive) | 94.2% (inactive) | 95.4% (inactive) | 14.6% (inactive) | 80.9 | 95.4 | 1.71% (inactive) | -5.82% (inactive)
Cc1nc2ccccn2c1P(=O)(N1CCCCC1)N1CCCCC1 | 92.5 | 112% (inactive) | 92.5% (inactive) | 117% (inactive) | 91% (inactive) | 1.72% (inactive) | 89.3 | 91 | -2.93% (inactive) | 0% (inactive)
COc1ccc2cc(C(=O)NCc3ccco3)c(=Nc3ccc(C(=O)O)cc3)oc2c1 | 68 | 83% (inactive) | 68% (inactive) | 77.4% (inactive) | 55% (inactive) | -14.1% (inactive) | 69.1 | 55 | -5% (inactive) | -1% (inactive)
COc1cccc(Cn2c(Oc3ccccc3)nc3c2c(=O)n(C)c(=O)n3C)c1 | 100 | 104% (inactive) | 100% (inactive) | 72.7% (inactive) | 83.8% (inactive) | 3.32% (inactive) | 80.5 | 83.8 | -0.13% (inactive) | 6.07% (inactive)
